Hits are enriched below; roughly 12% of the tested compounds scored in any of these assays.
Dynein cargo inh: dynein cargo transport inhibition; 3617.4 mouse cells, GR-EGFP nuclear translocation imaging; test concentration mostly 20 µM; stimulated with dexamethasone, 1 µM; hits give low values; z-score, hits read low; 0.47% of 220,000 active; AID 1381;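 active = plate z-score of nuclear minus cytoplasmic receptor signal below a set negative limit, without overly bright fluorescence or cell loss, cut at about -3.5 in these data, passing the limit was not always enough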;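 also: z-score of nuclear minus cytoplasmic ring GR-EGFP intensity difference per well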
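Medium: Induction medium lacking tetracycline, stripped serum | Probe or stimulus: 1.0 µM final dexamethasone stimulus | Schedule: 48 h induction, then 1 h compound, then 30 min agonist, 37 °C | Signal: Automated 10x imaging of fixed Hoechst-stained cells | Evaluation: Per-cell GR-EGFP intensity, nucleus versus surrounding cytoplasmic ring, well-averaged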
Lmaj promast: inhibitors of Leishmania major promastigote growth; inhibition, % at 10 µM; Leishmania major promastigotes, resazurin fluorescence viability; AID 1063; 9% of 200,000 active; in the data active = inhibition above about 50%;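 also: promastigotes grown with compound for 44 hours at 28 °C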
Autophagy mod: autophagy modulation, high-content screen. MEF GFP-LC3 puncta imaging; test concentration mostly 10 µM. 0.98% of 190,000 active. calls only at 10 µM (by protocol);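 active = percentage of spot-positive cells more than 3 SD above its plate mean, without a fluorescence outlier flag or 80% toxicity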;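 also: spot-positive cell cutoff set from DMSO-treated cells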
bCat nuc transl: alters nuclear translocation of beta-catenin in HeLa cells; nuclear translocation activity, % at 5 µM; AID 1665; 0.3% of 190,000 active; immunofluorescence imaging;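 active = nuclear translocation activity above 50% at 5 µM, with a well cell count of 50 or more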;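 also: per-cell ratio of nuclear to cytoplasmic median beta-catenin stain intensity; plate controls were DMSO negative control for no effect and GSK-3 inhibitor IX positive control for full effect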
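System: HeLa cells, endogenous beta-catenin; compound dosing: 5 µM primary single dose, 0.1% DMSO, 0.02–20 µM confirmation series; incubation: 24 h compound exposure at 37°C, 5% CO2; signal: beta-catenin immunofluorescence imaging with DAPI; evaluation: % activation, nuclear-to-cytoplasmic median beta-catenin signal ratio per cell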
CHOP inh: inhibitors of CHOP induction in ER stress response; CHO-K1 CHOP-promoter luciferase, tunicamycin-induced, 15-18 h; inhibition, % at 10 µM; 3.8% of 220,000 active;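 active = compounds that reduced the stress-induced luciferase reporter signal by more than about 70% of percent inhibition, limit read from the data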;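 also: 0% = tunicamycin plus vehicle and 100% = wells without tunicamycin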
MT stabilize HCS: microtubule stabilization, imaging screen; HeLa tubulin immunostaining HCS, 24 h; share of cells brighter than vehicle mean+2SD; % tubulin-high responders, % at 10 µM; 0.83% of 200,000 active; AID 2205;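 active = plate Z-score above 3 for both tubulin-high and condensed-nucleus cell shares, with cell loss under 80%, at 10 µM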;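 also: anti alpha tubulin signal scored within the nucleus-defined area of each cell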
* hit, by the source's call.

Results for Oc1ccc(Cl)cc1CNc1ccc(Br)cn1 ?
Dynein cargo inh: -0.75; Lmaj promast: 10; Autophagy mod: inactive; MT stabilize HCS: 2

Results for CCOc1ncccc1C(=O)NCc1ccccc1Cl ?
Dynein cargo inh: -0.75; Lmaj promast: -1; Autophagy mod: inactive; bCat nuc transl: 3; CHOP inh: 13; MT stabilize HCS: 1

Results for Cc1nn(CC(=O)Nc2ccc3c(c2)nc(CCN2CCCCC2)n3C)c(=O)c2ccccc12 ?
Dynein cargo inh: 0.076; Lmaj promast: 3; Autophagy mod: inactive; bCat nuc transl: 1; CHOP inh: 12; MT stabilize HCS: 2

How did O=C1CSC(c2ccccc2F)N1CCN1CCCCC1 (stereo unspecified) do in these assays?
Dynein cargo inh: -0.35; Lmaj promast: 78*; Autophagy mod: inactive; bCat nuc transl: -8; CHOP inh: 6; MT stabilize HCS: 5

Results for FCCCOc1ccc(-c2nccc(-c3ccc(Cl)cc3)n2)cc1 ?
Dynein cargo inh: -0.52; Lmaj promast: -10; Autophagy mod: inactive; bCat nuc transl: 0; CHOP inh: 78*; MT stabilize HCS: 2

How did COc1ccccc1/C=N/N1C(=O)C(CC(=O)Nc2ccc([N+](=O)[O-])cc2OC)SC1=Nc1cccc(C)c1C (stereo unspecified) do in these assays?
Dynein cargo inh: -0.9; Lmaj promast: 25; Autophagy mod: inactive; bCat nuc transl: 0; CHOP inh: 14; MT stabilize HCS: 19*

How did C/C(=N\NC(N)=O)c1ccc(-n2ccnc2)cc1 do in these assays?
Dynein cargo inh: -0.65; Lmaj promast: -5; Autophagy mod: inactive; bCat nuc transl: 2; CHOP inh: 3; MT stabilize HCS: 3

How did O=C(CN1CCCN(S(=O)(=O)c2ccc(Br)s2)CC1)Nc1ccc(Cl)cc1 do in these assays?
Dynein cargo inh: 0.16; Lmaj promast: 8; Autophagy mod: inactive; bCat nuc transl: -2; CHOP inh: 72*; MT stabilize HCS: 2

Results for CC(=O)c1c(C)[nH]c(C(=O)Nc2cccc(S(=O)(=O)N(C)c3ccccc3)c2)c1C ?
Dynein cargo inh: 0.17; Lmaj promast: 95*; Autophagy mod: inactive; bCat nuc transl: 0; CHOP inh: 36; MT stabilize HCS: 5

How did COc1cccc(-c2nnc3sc(-c4ccc(C)cc4)nn23)c1 do in these assays?
Dynein cargo inh: -0.43; Lmaj promast: -6; Autophagy mod: inactive; bCat nuc transl: 68*; CHOP inh: 25; MT stabilize HCS: 33*

What do the screens show for `CCCCOc1ccc(CCC(=O)N/N=C/c2ccco2)cc1`?
Dynein cargo inh: -0.92; bCat nuc transl: -3; CHOP inh: 9

What do the screens show for `Cc1ccc2c(c1)N=C(c1ccc(F)cc1)CO2`?
Dynein cargo inh: 0.39; Lmaj promast: -6; Autophagy mod: inactive; bCat nuc transl: 0; CHOP inh: 78*; MT stabilize HCS: 3

What do the screens show for `Cn1cnc([N+](=O)[O-])c1SCC(O)CN1CCCCC1` (stereo unspecified)?
Dynein cargo inh: -1.5; Lmaj promast: 1; Autophagy mod: active; bCat nuc transl: 5; CHOP inh: 4; MT stabilize HCS: 7

How did Cc1ccc(CN2CCN(CC3CC4C=CC3C4)CC2)cc1 (stereo unspecified) do in these assays?
Dynein cargo inh: 0.019; Lmaj promast: 96*; Autophagy mod: inactive; bCat nuc transl: 0; CHOP inh: 26; MT stabilize HCS: 1

How did Nc1c(C(=O)O)ccc2c1C(=O)c1ccccc1C2=O do in these assays?
Dynein cargo inh: 0.074; Lmaj promast: -4; Autophagy mod: inactive; bCat nuc transl: -4; CHOP inh: 12; MT stabilize HCS: 3

Results for CCn1c(SCC(=O)N/N=C/c2c[nH]c3ccccc23)nnc1-c1ccc(Cl)cc1 ?
Dynein cargo inh: 0.26; Lmaj promast: -3; Autophagy mod: inactive; bCat nuc transl: 35; CHOP inh: 4; MT stabilize HCS: 12*

Results for CN(C)c1ccc(C=Nc2ccc(N(C)C)cc2)cc1 ?
Dynein cargo inh: 0.87; Lmaj promast: 71*; Autophagy mod: inactive; bCat nuc transl: 1; CHOP inh: -22; MT stabilize HCS: 6

How did Cc1cc(C)c(NC(=S)N2CCC(N(C)CC3CCCO3)CC2)c(C)c1 (stereo unspecified) do in these assays?
Dynein cargo inh: 2.2; Lmaj promast: 27; Autophagy mod: inactive; bCat nuc transl: 0; CHOP inh: -2; MT stabilize HCS: 2

What do the screens show for `N#CCCn1cc(C=O)c(-c2cccs2)n1`?
Dynein cargo inh: -0.19; Lmaj promast: -1; Autophagy mod: inactive; bCat nuc transl: -2; CHOP inh: 12; MT stabilize HCS: 2

How did N#Cc1c(-c2ccccc2)cc(C2CC2)nc1SCC(=O)c1cccs1 do in these assays?
Dynein cargo inh: 0.32; Lmaj promast: 2; Autophagy mod: active; bCat nuc transl: 5; CHOP inh: 20; MT stabilize HCS: 6

What do the screens show for `Cc1cccc(NC(=S)NC2CC3CCCC(C2)N3CC(C)C)c1C` (stereo unspecified)?
Dynein cargo inh: 1.4; Lmaj promast: 89*; Autophagy mod: inactive; bCat nuc transl: 2; CHOP inh: -11; MT stabilize HCS: 5

What do the screens show for `CCOC(=O)C1=C(N)n2c(s/c(=C\c3cccnc3)c2=O)=C(C(=O)OCC)C1c1cccnc1` (stereo unspecified)?
bCat nuc transl: -5

How did COC(=O)Cc1[nH]n(-c2ccccc2)c(=O)c1C=Nc1ccc(C)cc1 do in these assays?
Dynein cargo inh: -0.88; bCat nuc transl: 1; CHOP inh: -1

What do the screens show for `COCCN(C(=O)CCC(=O)Nc1cccnc1)C(C(=O)NC1CCCCC1)c1ccccc1` (stereo unspecified)?
Dynein cargo inh: -0.66; Lmaj promast: -5; Autophagy mod: inactive; bCat nuc transl: -3; CHOP inh: 5; MT stabilize HCS: 2

What do the screens show for `Cc1cccc(Cc2c(C)nc3c(C(=O)NCc4ccco4)cnn3c2C)c1`?
Dynein cargo inh: -1.1; Lmaj promast: 25; Autophagy mod: inactive; bCat nuc transl: -4; CHOP inh: 49; MT stabilize HCS: 5

What do the screens show for `O=C(N/N=C/c1ccccc1[N+](=O)[O-])c1cnccn1`?
Dynein cargo inh: 0.91; bCat nuc transl: 1; CHOP inh: -2

Source: PubChem
